Source: ChEMBL document CHEMBL3585281, “Antibacterial Labdane Diterpenoids from Vitex vestita” (2015)
In brackets after ≈: the same amount, converted by molar mass.

Columns and labels:
Type in all cases: functional
Bacillus cereus [1] = assay: Antibacterial activity against Bacillus cereus N190 after 18 hrs by agar dilution method; details: N190, 18 h
Procedure, shortened: (§1)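 Agar-dilution MIC against Gram-positive strains. Compounds in DMSO, geometric dilutions giving final 100−0.75 mg/L in Mueller Hinton agar. Strains grown 18 h at 37 °C in trypticase soy broth, diluted in sterile water, spotted by Steers inoculator (about 1000 UFC/spot). Plates incubated 18 h at 37 °C; DMSO blank; ofloxacin positive control. MIC = lowest concentration with no visible growth.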

[2] = system: Staphylococcus epidermidis; assay: Antibacterial activity against Staphylococcus epidermidis CIP 53124 after 18 hrs by agar dilution method; details: CIP 53124, 18 h; procedure, shortened: as §1
Staphylococcus aureus [3] = assay: Antibacterial activity against Staphylococcus aureus ATCC 9144 oxford after 18 hrs by agar dilution method; procedure, shortened: as §1
Enterococcus gallinarum [4] = assay: Antibacterial activity against Enterococcus gallinarum N492 after 18 hrs by agar dilution method; details: N492, 18 h; procedure, shortened: as §1
Staphylococcus aureus [5] = assay: Antibacterial activity against Staphylococcus aureus CRBIP 2121 after 18 hrs by agar dilution method; details: CRBIP 2121, 18 h; procedure, shortened: as §1
[6] = system: Staphylococcus saprophyticus; assay: Antibacterial activity against Staphylococcus saprophyticus CIP 76125 after 18 hrs by agar dilution method; details: CIP 76125, 18 h; procedure, shortened: as §1
[7] = system: Staphylococcus saprophyticus; assay: Antibacterial activity against Staphylococcus saprophyticus E260 after 18 hrs by agar dilution method; details: E260, 18 h; procedure, shortened: as §1
Enterococcus gallinarum [8] = assay: Antibacterial activity against Enterococcus gallinarum N489 after 18 hrs by agar dilution method; details: N489, 18 h; procedure, shortened: as §1
Enterococcus faecalis [9] = assay: Antibacterial activity against Enterococcus faecalis N520 after 18 hrs by agar dilution method; details: N520, 18 h; procedure, shortened: as §1
Bacillus spizizenii = assay: Antibacterial activity against Bacillus subtilis ATCC 6633 after 18 hrs by agar dilution method; details: ATCC 6633, 18 h; procedure, shortened: as §1
Enterococcus faecium [10] = assay: Antibacterial activity against Enterococcus faecium CIP 107387 after 18 hrs by agar dilution method; details: CIP 107387, 18 h; procedure, shortened: as §1
Enterococcus faecalis [11] = assay: Antibacterial activity against Enterococcus faecalis N491 after 18 hrs by agar dilution method; details: N491, 18 h; procedure, shortened: as §1
Staphylococcus aureus [12] = assay: Antibacterial activity against Staphylococcus aureus CIP 53154 after 18 hrs by agar dilution method; details: CIP 53154, 18 h; procedure, shortened: as §1
Enterococcus faecalis [13] = assay: Antibacterial activity against Enterococcus faecalis CIP 103214 after 18 hrs by agar dilution method; details: CIP 103214, 18 h; procedure, shortened: as §1
Listeria monocytogenes [14] = assay: Antibacterial activity against Listeria monocytogenes N783 after 18 hrs by agar dilution method; details: N783, 18 h; procedure, shortened: as §1
Enterococcus durans = assay: Antibacterial activity against Enterococcus durans CIP 104999 after 18 hrs by agar dilution method; details: CIP 104999, 18 h; procedure, shortened: as §1
[15] = system: Staphylococcus haemolyticus; assay: Antibacterial activity against Staphylococcus haemolyticus CIP 8156 after 18 hrs by agar dilution method; details: CIP 8156, 18 h; procedure, shortened: as §1
Bacillus cereus [16] = assay: Antibacterial activity against Bacillus cereus CIP 6624 after 18 hrs by agar dilution method; details: CIP 6624, 18 h; procedure, shortened: as §1
[17] = system: Enterococcus casseliflavus; assay: Antibacterial activity against Enterococcus casseliflavus CIP 103018 after 18 hrs by agar dilution method; details: CIP 103018, 18 h; procedure, shortened: as §1
Enterococcus faecium [18] = assay: Antibacterial activity against Enterococcus faecium N490 after 18 hrs by agar dilution method; details: N490, 18 h; procedure, shortened: as §1
Enterococcus gallinarum [19] = assay: Antibacterial activity against Enterococcus gallinarum CIP 105985 after 18 hrs by agar dilution method; details: CIP 105985, 18 h; procedure, shortened: as §1
Staphylococcus aureus [20] = assay: Antibacterial activity against Staphylococcus aureus CIP 483 after 18 hrs by agar dilution method; details: CIP 483, 18 h; procedure, shortened: as §1
Listeria monocytogenes [21] = assay: Antibacterial activity against Listeria monocytogenes N851 after 18 hrs by agar dilution method; details: N851, 18 h; procedure, shortened: as §1
Mammaliicoccus sciuri = assay: Antibacterial activity against Staphylococcus sciuri N993 after 18 hrs by agar dilution method; details: N993, 18 h; procedure, shortened: as §1
Enterococcus faecium [22] = assay: Antibacterial activity against Enterococcus faecium N733 after 18 hrs by agar dilution method; details: N733, 18 h; procedure, shortened: as §1
Enterococcus hirae = assay: Antibacterial activity against Enterococcus hirae CIP 5855 after 18 hrs by agar dilution method; details: CIP 5855, 18 h; procedure, shortened: as §1
Staphylococcus aureus [23] = assay: Antibacterial activity against Staphylococcus aureus ATCC 25923 after 18 hrs by agar dilution method; details: ATCC 25923, 18 h; procedure, shortened: as §1
Enterococcus faecalis [24] = assay: Antibacterial activity against Enterococcus faecalis N518 after 18 hrs by agar dilution method; details: N518, 18 h; procedure, shortened: as §1
Listeria monocytogenes [25] = assay: Antibacterial activity against Listeria monocytogenes N836 after 18 hrs by agar dilution method; details: N836, 18 h; procedure, shortened: as §1
Bacillus cereus [26] = assay: Antibacterial activity against Bacillus cereus N349 after 18 hrs by agar dilution method; details: N349, 18 h; procedure, shortened: as §1
Listeria innocua = assay: Antibacterial activity against Listeria innocua E044 after 18 hrs by agar dilution method; details: E044, 18 h; procedure, shortened: as §1
[27] = system: Enterococcus casseliflavus; assay: Antibacterial activity against Enterococcus casseliflavus N487 after 18 hrs by agar dilution method; details: N487, 18 h; procedure, shortened: as §1
Staphylococcus aureus [28] = assay: Antibacterial activity against Staphylococcus aureus CIP 7625 after 18 hrs by agar dilution method; details: CIP 7625, 18 h; procedure, shortened: as §1
Staphylococcus aureus [29] = assay: Antibacterial activity against Staphylococcus aureus CIP 53156 after 18 hrs by agar dilution method; details: CIP 53156, 18 h; procedure, shortened: as §1
Enterococcus avium = assay: Antibacterial activity against Enterococcus avium CIP 104053 after 18 hrs by agar dilution method; details: CIP 104053, 18 h; procedure, shortened: as §1
[30] = system: Staphylococcus lugdunensis; assay: Antibacterial activity against Staphylococcus lugdunensis ATCC 43809 after 18 hrs by agar dilution method; details: ATCC 43809, 18 h; procedure, shortened: as §1
Staphylococcus aureus [31] = assay: Antibacterial activity against Staphylococcus aureus CIP 5710 after 18 hrs by agar dilution method; details: CIP 5710, 18 h; procedure, shortened: as §1
Listeria monocytogenes [32] = assay: Antibacterial activity against Listeria monocytogenes CIP 103575 after 18 hrs by agar dilution method; details: CIP 103575, 18 h; procedure, shortened: as §1
Enterococcus faecium [33] = assay: Antibacterial activity against Enterococcus faecium CIP 103014 after 18 hrs by agar dilution method; details: CIP 103014, 18 h; procedure, shortened: as §1
Streptococcus agalactiae = assay: Antibacterial activity against Streptococcus agalactiae CIP 103227 after 18 hrs by agar dilution method; details: ATCC 13813, 18 h; procedure, shortened: as §1
Enterococcus faecalis [34] = assay: Antibacterial activity against Enterococcus faecalis CIP 104676 after 18 hrs by agar dilution method; details: CIP 104676, 18 h; procedure, shortened: as §1
Corynebacterium striatum = assay: Antibacterial activity against Corynebacterium striatum N840 after 18 hrs by agar dilution method; details: N840, 18 h; procedure, shortened: as §1
Enterococcus faecium [35] = assay: Antibacterial activity against Enterococcus faecium N507 after 18 hrs by agar dilution method; details: N507, 18 h; procedure, shortened: as §1
[36] = system: Staphylococcus intermedius; assay: Antibacterial activity against Staphylococcus intermedius N987 after 18 hrs by agar dilution method; details: N987, 18 h; procedure, shortened: as §1
Bacillus cereus [37] = assay: Antibacterial activity against Bacillus cereus N258 after 18 hrs by agar dilution method; details: N258, 18 h; procedure, shortened: as §1
Enterococcus faecium [38] = assay: Antibacterial activity against Enterococcus faecium N823 after 18 hrs by agar dilution method; details: N823, 18 h; procedure, shortened: as §1

MIC (Bacillus cereus [1]): 6 µM (≈ 1.94 µg/mL)
MIC [2]: 6 µM (≈ 1.94 µg/mL)
MIC (Staphylococcus aureus [3]): 12 µM (≈ 3.88 µg/mL)
MIC (Enterococcus gallinarum [4]): 25 µM (≈ 8.08 µg/mL)
MIC (Staphylococcus aureus [5]): 12 µM (≈ 3.88 µg/mL)
MIC [6]: 25 µM (≈ 8.08 µg/mL)
MIC [7]: 25 µM (≈ 8.08 µg/mL)
MIC (Enterococcus gallinarum [8]): 12 µM (≈ 3.88 µg/mL)
MIC (Enterococcus faecalis [9]): 200 µM (≈ 64.6 µg/mL)
MIC (Bacillus spizizenii): 12 µM (≈ 3.88 µg/mL)
MIC (Enterococcus faecium [10]): 12 µM (≈ 3.88 µg/mL)
MIC (Enterococcus faecalis [11]): 12 µM (≈ 3.88 µg/mL)
MIC (Staphylococcus aureus [12]): 12 µM (≈ 3.88 µg/mL)
MIC (Enterococcus faecalis [13]): 25 µM (≈ 8.08 µg/mL)
MIC (Listeria monocytogenes [14]): 12 µM (≈ 3.88 µg/mL)
MIC (Enterococcus durans): 12 µM (≈ 3.88 µg/mL)
MIC (Bacillus cereus [16]): 6 µM (≈ 1.94 µg/mL)
MIC [17]: 25 µM (≈ 8.08 µg/mL)
MIC (Enterococcus faecium [18]): 12 µM (≈ 3.88 µg/mL)
MIC (Enterococcus gallinarum [19]): 12 µM (≈ 3.88 µg/mL)
MIC (Staphylococcus aureus [20]): 12 µM (≈ 3.88 µg/mL)
MIC (Listeria monocytogenes [21]): 25 µM (≈ 8.08 µg/mL)
MIC (Mammaliicoccus sciuri): 12 µM (≈ 3.88 µg/mL)
MIC (Enterococcus faecium [22]): 12 µM (≈ 3.88 µg/mL)
MIC (Enterococcus hirae): 12 µM (≈ 3.88 µg/mL)
MIC (Staphylococcus aureus [23]): 25 µM (≈ 8.08 µg/mL)
MIC (Enterococcus faecalis [24]): 25 µM (≈ 8.08 µg/mL)
MIC (Listeria monocytogenes [25]): 12 µM (≈ 3.88 µg/mL)
MIC (Bacillus cereus [26]): 6 µM (≈ 1.94 µg/mL)
MIC (Listeria innocua): 12 µM (≈ 3.88 µg/mL)
MIC [27]: 25 µM (≈ 8.08 µg/mL)
MIC (Staphylococcus aureus [28]): 25 µM (≈ 8.08 µg/mL)
MIC (Staphylococcus aureus [29]): 12 µM (≈ 3.88 µg/mL)
MIC (Enterococcus avium): 12 µM (≈ 3.88 µg/mL)
MIC [30]: 12 µM (≈ 3.88 µg/mL)
MIC (Staphylococcus aureus [31]): 12 µM (≈ 3.88 µg/mL)
MIC (Listeria monocytogenes [32]): 25 µM (≈ 8.08 µg/mL)
MIC (Enterococcus faecium [33]): 25 µM (≈ 8.08 µg/mL)
MIC (Streptococcus agalactiae): 3 µM (≈ 0.969 µg/mL)
MIC (Enterococcus faecalis [34]): 200 µM (≈ 64.6 µg/mL)
MIC (Corynebacterium striatum): 50 µM (≈ 16.2 µg/mL)
MIC (Enterococcus faecium [35]): 25 µM (≈ 8.08 µg/mL)
MIC [36]: 25 µM (≈ 8.08 µg/mL)
MIC (Bacillus cereus [37]): 6 µM (≈ 1.94 µg/mL)
MIC (Enterococcus faecium [38]): 25 µM (≈ 8.08 µg/mL)
SMILES: O=C(N[C@H](CO)[C@H](O)c1ccc([N+](=O)[O-])cc1)C(Cl)Cl [CHLORAMPHENICOL]
MIC [15]: 6 µM (≈ 1.94 µg/mL)
